Reference: ChEMBL document CHEMBL1138306, “New antioxidant polyphenols from the medicinal mushroom Inonotus obliquus” (Bioorg Med Chem Lett, 2007)

Key:
Format in all cases: functional
[1] = Antioxidant activity assessed as superoxide radical scavenging activity by xanthine oxidase method
Summary of the method: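 Superoxide generated by xanthine/xanthine oxidase in 50 mM potassium phosphate buffer (pH 7.8) containing 1 mM EDTA, 0.04 mM NBT, 0.18 mM xanthine and 250 mU/mL xanthine oxidase. Samples tested at a series of concentrations. Incubation 30 min at 37 C in the dark. Superoxide reduction of NBT to blue formazan used as read-out. IC50 determined.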

[2] = Ratio of IC50 for drug to trolox for DPPH radical scavenging activity
[3] = Ratio of IC50 for drug to trolox for ABTS radical scavenging activity
Summary of the method: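 ABTS radical cation made from 7 mM aqueous ABTS stock reacted with 2.45 mM potassium persulfate, left 12 h in the dark. Radical solution mixed with samples in ethanol. Absorbance read at 734 nm up to 6 min after mixing. IC50 expressed relative to trolox.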

Structure (SMILES) | IC50 [1] [µM] | Ratio IC50 [2] | Ratio IC50 [3]
O=C(O)/C=C/c1ccc(O)c(O)c1 [CAFFEIC ACID] | 10.2 | 0.41 | 0.66
O=C1C=C(/C=C/c2ccc(O)c(O)c2)OC12C(c1cc3oc(=O)c4cc(O)c(O)cc4c3c(=O)o1)=Cc1cc(O)c(O)cc12 (stereo unspecified) [PHELLIGRIDIN G] | 92.3 | 1.48 | 0.43
O=c1oc2cc(/C=C/c3ccc(O)c(O)c3)oc(=O)c2c2cc(O)c(O)cc12 [PHELLIGRIDIN D] | 85.5 | 1.51 | 0.33
Cc1cc(=O)cc(-c2cc(O)c(O)cc2-c2c(O)cc(/C=C/c3ccc(O)c(O)c3)oc2=O)o1 | 97.6 | 0.82 | 0.65
CC(=O)C1(O)C(c2cc3oc(=O)c4cc(O)c(O)cc4c3c(=O)o2)=Cc2cc(O)c(O)cc21 (stereo unspecified) | 90.8 | 1.42 | 0.58
O=c1oc(/C=C/c2ccc(O)c(O)c2)cc(O)c1-c1cc(O)c(O)cc1/C=C/c1cc2oc(=O)c3cc(O)c(O)cc3c2c(=O)o1 [PHELLIGRIDIN I] | 93.6 | 1.45 | 0.43
CC1=CC(=O)C2(O1)C(c1cc3oc(=O)c4cc(O)c(O)cc4c3c(=O)o1)=Cc1cc(O)c(O)cc12 (stereo unspecified) [PHELLIGRIDIN E] | 120 | 1.57 | 0.4
